Measurements from ChEMBL document CHEMBL1156308 (J Med Chem, 2010).

How the values were obtained:
Assay type in all cases: ADME, organism-based
[1] = Biodistribution in baboon lung at 85 mg, iv after 30 mins; settings: papio hamadryas, read-out: Drug uptake
[2] = Biodistribution in baboon lung at 85 mg, iv after 90 mins; settings: papio hamadryas, read-out: Drug uptake
[3] = Biodistribution in baboon kidney medulla at 85 mg, iv after 15 mins; settings: papio hamadryas, read-out: Drug uptake
Summary of the method: (§1)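 The [11C]-labeled drug was given as an i.v. micro dose via a radial arm vein to anesthetized baboons (ketamine 10 mg/kg i.m.; O2/N2O/isoflurane 1–4%), then torso PET. Organ TACs came from manually drawn ROIs and are reported as %ID/cc. µg/ml was estimated assuming a 5 mg/kg dose, a 17 kg baboon, and that the positron signal is intact drug.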

[4] = Biodistribution in baboon kidney cortex at 85 mg, iv after 30 mins; settings: papio hamadryas, read-out: Drug uptake
[5] = Biodistribution in baboon heart at 85 mg, iv after 60 mins; settings: papio hamadryas, read-out: Drug uptake
[6] = Biodistribution in baboon whole brain at 85 mg, iv after 60 mins; settings: papio hamadryas, read-out: Drug uptake
Summary of the method: (§2)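 Brain PET ran 90 min after i.v. [11C]-labelled drug in anaesthetised baboons. Whole-brain regions of interest gave time-activity curves in %ID/cc. µg/ml values were estimated from baboon weight (17 kg) and the recommended human daily dose per kg, assuming signal comes from intact drug.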

[7] = Biodistribution in baboon kidney medulla at 85 mg, iv after 90 mins; settings: papio hamadryas, read-out: Drug uptake; summary of the method: as §1
[8] = Biodistribution in baboon plasma at 85 mg, iv after 30 mins; settings: papio hamadryas, read-out: Drug uptake
Summary of the method: (§3)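 Anaesthetised baboons received [11C]-labelled drug i.v. (radial arm vein) by PET protocol. Arterial blood was drawn from a popliteal catheter every 5 s for 2 min, then at 2–90 min. Plasma activity is given as %ID/cc. µg/ml values were estimated from the human daily dose per kg scaled to a 17 kg baboon, assuming signal comes from intact drug.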

[9] = Biodistribution in baboon whole brain at 85 mg, iv after 30 mins; settings: papio hamadryas, read-out: Drug uptake; summary of the method: as §2
[10] = Biodistribution in baboon heart at 85 mg, iv after 90 mins; settings: papio hamadryas, read-out: Drug uptake
[11] = Biodistribution in baboon whole brain at 85 mg, iv after 90 mins; settings: papio hamadryas, read-out: Drug uptake; summary of the method: as §2
[12] = Biodistribution in baboon kidney cortex at 85 mg, iv after 15 mins; settings: papio hamadryas, read-out: Drug uptake
[13] = Biodistribution in baboon plasma at 85 mg, iv after 90 mins; settings: papio hamadryas, read-out: Drug uptake; summary of the method: as §3
[14] = Biodistribution in baboon lung at 85 mg, iv after 15 mins; settings: papio hamadryas, read-out: Drug uptake
[15] = Biodistribution in baboon liver at 85 mg, iv after 30 mins; settings: papio hamadryas, read-out: Drug uptake
[16] = Biodistribution in baboon kidney medulla at 85 mg, iv after 60 mins; settings: papio hamadryas, read-out: Drug uptake; summary of the method: as §1
[17] = Biodistribution in baboon lung at 85 mg, iv after 60 mins; settings: papio hamadryas, read-out: Drug uptake
[18] = Biodistribution in baboon liver at 85 mg, iv after 60 mins; settings: papio hamadryas, read-out: Drug uptake
[19] = Biodistribution in baboon plasma at 85 mg, iv after 15 mins; settings: papio hamadryas, read-out: Drug uptake
Summary of the method: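 Anesthetised baboons (ketamine 10 mg/kg i.m.; oxygen, nitrous oxide and isoflurane 1–4% during scanning) got a micro dose of [11C]-labelled drug i.v. via a radial arm vein; arterial blood was sampled serially over 90 min. Plasma %ID/cc was converted to µg/ml from the listed dose over a 17 kg baboon, assuming the signal is intact drug.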

[20] = Biodistribution in baboon kidney cortex at 85 mg, iv after 60 mins; settings: papio hamadryas, read-out: Drug uptake
[21] = Biodistribution in baboon kidney medulla at 85 mg, iv after 30 mins; settings: papio hamadryas, read-out: Drug uptake; summary of the method: as §1
[22] = Biodistribution in baboon liver at 85 mg, iv after 90 mins; settings: papio hamadryas, read-out: Drug uptake
[23] = Biodistribution in baboon liver at 85 mg, iv after 15 mins; settings: papio hamadryas, read-out: Drug uptake
[24] = Biodistribution in baboon kidney cortex at 85 mg, iv after 90 mins; settings: papio hamadryas, read-out: Drug uptake
[25] = Biodistribution in baboon plasma at 85 mg, iv after 60 mins; settings: papio hamadryas, read-out: Drug uptake; summary of the method: as §3
[26] = Biodistribution in baboon heart at 85 mg, iv after 15 mins; settings: papio hamadryas, read-out: Drug uptake
[27] = Biodistribution in baboon heart at 85 mg, iv after 30 mins; settings: papio hamadryas, read-out: Drug uptake
[28] = Biodistribution in mouse whole brain at 10 mg/kg, sc after 30 mins; design: dose 10 mg/kg, route subcutaneous; settings: read-out: Drug uptake
[29] = Biodistribution in mouse whole brain at 10 mg/kg, sc after 60 mins; design: dose 10 mg/kg, route subcutaneous; settings: read-out: Drug uptake

NN[11C](=O)c1ccncc1
concentration at 0.5 h [1]: 6090 ng/mL
concentration at 1.5 h [2]: 4190 ng/mL
concentration at 0.25 h [3]: 18900 ng/mL
concentration at 0.5 h [4]: 9260 ng/mL
concentration at 1 h [5]: 3740 ng/mL
concentration at 1 h [6]: 2110 ng/mL
concentration at 1.5 h [7]: 14700 ng/mL
concentration at 0.5 h [8]: 2960 ng/mL
concentration at 0.5 h [9]: 2540 ng/mL
concentration at 1.5 h [10]: 4150 ng/mL
concentration at 1.5 h [11]: 1750 ng/mL
concentration at 0.25 h [12]: 15100 ng/mL
concentration at 1.5 h [13]: 1620 ng/mL
concentration at 0.25 h [14]: 7720 ng/mL
concentration at 0.5 h [15]: 9710 ng/mL
concentration at 1 h [16]: 16400 ng/mL
concentration at 1 h [17]: 4420 ng/mL
concentration at 1 h [18]: 7640 ng/mL
concentration at 0.25 h [19]: 3760 ng/mL
concentration at 1 h [20]: 7720 ng/mL
concentration at 0.5 h [21]: 15400 ng/mL
concentration at 1.5 h [22]: 6910 ng/mL
concentration at 0.25 h [23]: 12500 ng/mL
concentration at 1.5 h [24]: 8540 ng/mL
concentration at 1 h [25]: 2050 ng/mL
concentration at 0.25 h [26]: 8720 ng/mL
concentration at 0.5 h [27]: 6130 ng/mL

NN[14C](=O)c1ccncc1
concentration at 0.5 h [28]: 4400 ng/g
concentration at 1 h [29]: 3200 ng/g
